Screens as filed in PubChem.
Shown are actives, neighbours in structure and some others; about 2.8% of the full set was active somewhere.
Rtt109 HAT inh: inhibitors of C. albicans Rtt109/Vps75 HAT, primary screen, biochemical, ThioGlo CoA-SH fluorescence, plate reader; purified Rtt109/Vps75, 4 h; Histone acetyltransferase RTT109 (Candida albicans (strain SC5314 / ATCC MYA-2876)), …; inhibition, % at 34.9 µM; hit rate 0.16% among 330,000;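 active = inhibition of at least 50% in every replicate; inconclusive = best replicate reaches 50% inhibition but some replicates fall short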
Target sequence (Q5AAJ8 whole entry, looked up): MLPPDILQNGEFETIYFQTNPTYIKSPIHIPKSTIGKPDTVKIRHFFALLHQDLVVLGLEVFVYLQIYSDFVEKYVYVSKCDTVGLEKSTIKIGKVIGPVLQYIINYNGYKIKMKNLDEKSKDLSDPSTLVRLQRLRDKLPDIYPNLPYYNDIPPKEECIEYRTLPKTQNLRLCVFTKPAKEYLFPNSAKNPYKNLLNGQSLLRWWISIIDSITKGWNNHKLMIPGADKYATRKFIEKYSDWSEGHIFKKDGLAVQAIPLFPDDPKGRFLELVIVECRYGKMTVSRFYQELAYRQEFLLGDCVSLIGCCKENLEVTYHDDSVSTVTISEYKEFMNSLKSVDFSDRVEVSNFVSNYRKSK
NR3A LBD binder: binders of NR3A ligand-binding domain, primary screen, biophysical, differential scanning fluorimetry, uHTS; Glutamate receptor ionotropic, NMDA 3A (GRIN3A) ligand-binding domain; NR3A LBD differential scanning fluorimetry, Tm shift; 0% = protein alone, 100% = glycine-bound protein; Tm shift relative to glycine control, % at 25 µM; hit rate 2.5% among 340,000;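 active = melting temperature shift of at least 10% of the positive control shift, at one fixed dose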
GASC-1 inh: inhibitors of GASC-1 histone demethylase, primary screen, biochemical, fluorescence, DELFIA europium. hit rate 0.069% among 330,000. GST-JMJD2C(1-420) H3K9me3 demethylation. Lysine-specific demethylase 4C (Homo sapiens), Q9H3R0. inhibition, % at 2.35 µM;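 active = more than half of a compound's replicate wells show inhibition beyond 50%, single wells judged on their own value; inconclusive = some, but no more than half, of replicates pass 50% inhibition; inactive = no replicate passes 50% inhibition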;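 also: signal counts dimethyl H3K9 product captured on neutravidin plate; 0% = median of DMSO wells and 100% = 0.3 times that DMSO median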
T cell HTS: modulators of CD8 T cell-vesicle binding, primary screen, mouse 2C CD8+ T cells, flow cytometry; 2C CD8+ T cell-vesicle binding; active compounds read low; response (vesicle binding), % at 7 µM; hit rate 0.068% among 330,000;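 active = response, share of CD8 T cells binding vesicles, and their 90th percentile fluorescence all below set limits, cut at about 80% in these data, passing the limit was not always enough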;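 also: values below 100% mean blocked vesicle binding to the CD8+ T cells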
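Material: 2C TCR transgenic mouse naive CD8+ T cells, MACS-purified. Also added: QL9-charged Drosophila Ld/ICAM-1/B7-1 vesicles. Timing: binding 1.5 h at 37 °C. Measured by: high-throughput flow cytometry with anti-B7-1 and anti-CD8 staining. Read-out: percent CD8+ FL2 mean versus row control. Controls: Unloaded micro-vesicles (low), QL9 vesicles with 0.7% DMSO (high).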
* = called active by the depositor; i = inactive; ? = inconclusive; . = no result shown; ! = a repeat was not active.

SMILES	Rtt109 HAT inh	NR3A LBD binder	GASC-1 inh	T cell HTS
O=S1(=O)CC(O)C(NCc2cccnc2)C1 (stereo unspecified)	65.0*	-2.4	0.5	191.0
Cn1cccc1-c1cc(C(=O)N/N=C/c2ccccc2Cl)[nH]n1	7.9	-15.3	6.8	107.8
CCOC(=O)c1[nH]c2ccc(F)cc2c1NC(=O)c1ccccc1C(=O)O	0.3	1.6	7.8	162.7
N#CC(=Nc1ccccc1)c1ccccc1	-4.7	-1.0	.	.
C(C#CCN1CCOCC1)#CCN1CCOCC1	16.8	-0.5	.	.
O=P(NCc1ccccc1)(OCc1ccccc1)OCc1ccccc1	4.0	0.3	.	.
O=C(CN1c2ccccc2Sc2ccccc21)NNC(=S)Nc1ccc(Cl)cc1	-10.2	33.0*	-24.6	284.0
O=Cc1ccc(F)c([B-](F)(F)F)c1	9.6	1.0	.	.
Nc1nc(SCC(=O)Nc2ccc([N+](=O)[O-])cc2)[nH]c(=O)c1NC(=O)c1ccc(Br)cc1	4.0	31.1*	-11.3	229.1
CN(C)S(=O)(=O)c1cccc(NC(=S)Nc2cc(Cl)cc(Cl)c2)c1	4.8	11.3*	-0.8	265.6
CC(=O)Nc1ccc(/C=C/c2noc(-c3ccccc3O)n2)cc1	15.3	11.9*	-4.9	253.4
O=C1CC(C(=O)N2CCc3ccccc32)CN1c1cccc(C(F)(F)F)c1 (stereo unspecified)	1.7	0.5	6.2	172.5
Cc1ccc(-c2nc3ccc([N+](=O)[O-])cc3[nH]2)cc1	0.6	24.7*	-2.6	140.6
CCCCCCCCCCOC(=O)Cn1c(COc2ccc(OC)cc2)[n+](C)c2ccccc21	83.9*!	3.4	-14.4	120.7
COc1cccc(-n2nnc(S(=O)(=O)c3ccc(C)cc3)c2N)c1	-5.1	0.9	-3.0	403.6
O=C1c2cccc3c([N+](=O)[O-])ccc(c23)C(=O)N1c1nccs1	1.9	10.2*	-4.7	169.5
c1ccc(-c2nc(-c3cccnc3)cs2)cc1	-6.0	0.0	-1.7	182.8
N#Cc1cccc(NC(=O)C2SC(=Nc3ccccc3)C(C(=O)N3CCOCC3)=C2N)c1 (stereo unspecified)	0.1	0.5	-13.1	263.1
CCn1c(CCn2c3ccccc3c3ccccc32)n[nH]c1=S	50.3*	5.4	1.3	i
COc1ccc(-c2nc(N/N=C(\C)c3ccc(O)cc3)c3ccccc3n2)cc1	-4.3	12.7*	2.3	564.2
CCCC(=O)Nc1nc2ccc(NC(=O)c3ccc(Br)o3)cc2s1	.	17.8*	-6.9	208.1
Cc1cc(C)cc(N(CC(=O)NCc2ccc(F)cc2)C(=O)c2snc(C(N)=O)c2N)c1	4.6	11.4*	-3.0	416.9
COc1cccc(C2C3=C(N=c4s/c(=C\c5ccc(O)cc5)c(=O)n42)c2ccccc2CC3)c1OC (stereo unspecified)	31.0	-14.2	-3.7	324.2
CCCCN(C/C=C/c1ccccc1OC)Cc1ccccc1	64.1*	2.2	-3.6	161.7
CCCc1c(C(=O)N/N=C/c2c(OC)ccc3ccccc23)nnn1-c1nonc1N	-14.3	30.7*	-3.5	431.4
SMILES	Rtt109 HAT inh	NR3A LBD binder	GASC-1 inh	T cell HTS
C/C(=N\N=C(/N)SC1CC(=O)N(c2ccc(Br)cc2)C1=O)c1cccs1 (stereo unspecified)	-5.0	12.0*	3.4	162.5
O=C(Nc1nc(COc2ccccc2)cs1)C1CCC1	2.9	1.9	-4.8	372.9
CN(C)c1ccc(S(=O)(=O)N2CCCCC2)cc1NC(=O)CCNC(=O)c1ccccc1Cl	-3.8	3.3	.	.
C/C(=N\Nc1nncc2ccccc12)c1ccc(O)cc1	-5.8	8.4	-8.1	198.4
CCN1C(=O)/C(=C\c2ccncc2)SC1=Nc1ccc(C)c(C)c1	-2.7	13.1*	9.1	200.1
O=C(Oc1ccc(C(=S)N2CCCCC2)cc1)c1ccccc1F	-8.2	38.9*	-14.9	228.1
COc1ccc2[nH]c(-c3ccccc3)cc2c1	5.1	11.8*	-3.9	214.6
CCN(CC)CCn1c(-c2ccc(C)cc2)nc(=S)c2c1CC(C)(C)OC2	9.1	13.9*	.	626.8
Fc1cccc(Nc2ncnc3sc4c(c23)CCC4)c1	-8.3	12.7*	-2.1	273.1
CC(C)(C)c1ccc(-n2ncc3c2CCCC3NC(=O)C2(C(N)=O)CC2)cc1 (stereo unspecified)	1.0	0.7	4.3	356.5
